DAT uptake mod: changed human dopamine transporter uptake under cocaine IC80 | LLC-PK1 hDAT cells, [14C]-dopamine uptake with cocaine IC80; actives deviate in either direction | B-score at 10 µM | 110,000 compounds, 1.3% hits | AID 449768;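 active = Z score or B-score, a plate-position-corrected score, falls beyond the plate's 99.7% confidence bounds, in either direction; inactive = both scores lie inside the 99.7% bounds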
Target sequence (Q01959 whole entry, looked up): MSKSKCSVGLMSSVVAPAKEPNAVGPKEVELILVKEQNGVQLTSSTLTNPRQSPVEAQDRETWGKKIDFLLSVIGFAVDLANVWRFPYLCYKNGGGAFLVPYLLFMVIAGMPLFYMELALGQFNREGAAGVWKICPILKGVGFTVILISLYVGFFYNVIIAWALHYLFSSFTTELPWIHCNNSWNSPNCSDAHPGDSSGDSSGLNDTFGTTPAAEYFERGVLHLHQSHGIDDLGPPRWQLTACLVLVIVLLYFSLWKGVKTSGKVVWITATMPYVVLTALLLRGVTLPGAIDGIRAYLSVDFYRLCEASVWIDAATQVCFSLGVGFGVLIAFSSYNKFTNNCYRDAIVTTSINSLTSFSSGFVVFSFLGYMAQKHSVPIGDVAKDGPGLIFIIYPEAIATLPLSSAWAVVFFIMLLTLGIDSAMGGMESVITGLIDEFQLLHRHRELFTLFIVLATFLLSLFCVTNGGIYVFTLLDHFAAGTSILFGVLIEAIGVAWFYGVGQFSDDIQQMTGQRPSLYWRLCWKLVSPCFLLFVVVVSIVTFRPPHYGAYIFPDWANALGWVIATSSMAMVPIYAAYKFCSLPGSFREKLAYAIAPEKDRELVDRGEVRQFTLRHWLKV
Measles CPE: protection of cells from measles virus. Measles virus-infected cells, CPE protection, absorbance. 140,000 compounds, 1.5% hits. protection (pct of control), % at 4 µM. AID 841; in the data active = protection mostly above about 24%, no sharp cut-off; inactive = mostly below about 26%
WT yeast gro inh: growth inhibition of WT yeast, mitochondrial fusion screen; mitochondrial fusion phenotypic screen, WT strain; inhibition, % at 10 µM; 190,000 compounds, 2.1% hits; AID 1362; in the data active = inhibition above about 58%; tested in S. cerevisiae
Yeast lifespan up: yeast lifespan extension; AID 775; S. cerevisiae growth with nicotinamide, OD615; deaD strain in restrictive glucose medium; inhibition of the nicotinamide effect, % at 10 µM; 130,000 compounds, 0.68% hits;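 active = inhibition above a set limit, placed 3 SD over the median of all compounds, cut at about 26% in these data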
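System: DeaD-strain S. cerevisiae / Buffer or medium: CSMM-D, restrictive glucose (dextrose) synthetic minimal medium / Probe or stimulus: nicotinamide, 1.5 mM, co-present with compound / Compound: one concentration, 10 µM, DMSO 0.25% / Incubation: 48 h compound exposure at 30 °C, humidified / Technique: optical density (absorbance) at 615 nm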
RAM network inh: inhibitors of the yeast RAM network. 190,000 compounds, 1.8% hits. inhibition, % at 50 µM. AID 868. S. cerevisiae dse1pr::URA3 reporter, 5-FOA growth OD615, 2 d; analog-sensitive cbk1-as2 kinase mutant strain;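 active = inhibition above a set limit, 3 SD over mean compound inhibition, cut at about 8.4% in these data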;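 note: inhibition rescues growth on 5-FOA so higher OD means more RAM inhibition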
Yeast growth inh: reduces growth of yeast BB579 in restrictive medium. S. cerevisiae BB579 growth, OD615, 48 h. AID 804. inhibition, % at 10 µM. 140,000 compounds, 0.51% hits;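 active = inhibition above a set limit, 3 SD over the mean compound inhibition, cut at about 44% in these data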
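Test system: S. cerevisiae DeaD strain BB579 yeast; Medium: restrictive CSMM-D medium; Compound: one dose, 10 µM compound with 0.25% DMSO; Incubation: 4 h cell preincubation, 48 h compound exposure, 30 °C humidified; Signal: OD at 615 nm; Benchmarks: amphotericin B at 10 µg/mL as positive control.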
Numbers stand for hits; i = inactive; nt = no result shown. Compounds with a hit are over-represented: about 6.1% of the library has one in this group of screens.

SMILES | DAT uptake mod | Measles CPE | WT yeast gro inh | Yeast lifespan up | RAM network inh | Yeast growth inh
COc1cccc(/C=C/C(=O)Nc2ccc(OC)nc2)c1 | nt | i | i | i | i | i
Cc1c(N)cc[n+](CC(=O)c2ccccc2)c1C | nt | nt | i | nt | i | nt
O=C(CN(c1ccccc1F)S(=O)(=O)c1ccccc1)NC1CCCCCC1 | i | i | i | i | 10.6 | i
COC1=CCC2([N+](=O)[O-])CN(CCO)CC1([N+](=O)[O-])C2 (stereo unspecified) | nt | i | i | i | i | i
CCOC(=O)CSc1n[nH]c(NC(=O)c2ccccc2)n1 | i | 53 | i | i | i | i
COc1cccc(C(=O)NC(C)c2ccc(Br)cc2)c1 (stereo unspecified) | nt | i | i | i | i | i
S=c1[nH]c(-c2ccccc2)cn1/N=C/c1ccc(Br)cc1 | nt | nt | i | nt | i | nt
COCCNC(=O)CNC(=O)c1nn(-c2ccc(OC)c(Cl)c2)c(=O)c2ccccc12 | -6.8 | i | i | i | i | i
CCCNC(=O)Cn1cnc2sc(C(=O)NCCN(CC)CC)c(C)c2c1=O | i | 36.9 | i | i | i | i
COc1ccccc1/C=C/CN1CCCC(CO)(Cc2cccc(Cl)c2)C1 (stereo unspecified) | nt | nt | 65 | nt | i | nt
c1coc(-c2nn3c(Cn4nnc5ccccc54)nnc3s2)c1 | i | i | i | i | i | i
Cc1noc(C)c1COc1ccc(C(=O)OCC(=O)N2CC3(C)CC2CC(C)(C)C3)cc1 (stereo unspecified) | i | 51 | i | i | i | i
Cc1[nH]oc(=O)c1N=Nc1c(Cl)cccc1Cl | nt | i | i | 37 | i | i
O=[N+]([O-])c1c(C(Cl)Cl)nn(-c2ccc(Cl)cc2)c1N1CCCCC1 | nt | i | 75 | i | i | i
CC(=O)c1cn(Cc2ccccc2)c(=O)n(Cc2ccc(F)cc2)c1=O | nt | nt | i | nt | i | nt
Clc1ccc(-c2nnc(-c3ccco3)nc2N2CCCCC2)cc1 | nt | i | 66 | i | i | i
Cc1c(O)c(S(=O)(=O)c2ccccc2)c(=O)n(-c2ccccc2)c1-c1ccccc1 | nt | i | i | i | i | i
CC(=O)c1ccc(N=c2scc(C)n2C(C)C)cc1 | nt | nt | i | nt | i | nt
COc1ccc(-c2[nH]c(-c3ccc(C(=O)O)cc3)nc2-c2ccccc2)cc1 | -2.4 | i | i | i | i | i
COc1ccc(Cc2noc(CN(C)Cc3cccc(-n4cccn4)c3)n2)cc1OC | nt | nt | i | nt | i | nt
CCc1ccccc1NC(=S)N(CCCN1CCOCC1)Cc1cccs1 | nt | i | i | i | i | i
CCCCn1c(SCC(=O)NNC(=O)c2ccco2)nnc1-c1ccco1 | nt | nt | i | nt | i | nt
COC(=O)c1ccccc1NC(=O)CSc1nc2cccnc2n1C | nt | nt | i | nt | i | nt
CC1CCCCC1NC(=S)Nc1ccc(SC(F)F)cc1 (stereo unspecified) | i | i | 69 | i | i | i
COc1ccccc1N1CCN(c2nc(C)nc3c2oc2ccccc23)CC1 | i | i | 75 | i | i | i
SMILES | DAT uptake mod | Measles CPE | WT yeast gro inh | Yeast lifespan up | RAM network inh | Yeast growth inh
COc1cc(NC(=O)Cn2c(=O)n(CC3CCCO3)c(=O)c3ccccc32)cc(OC)c1 (stereo unspecified) | nt | nt | i | nt | 10 | nt
Cc1ccccc1NC(=O)/C=C/c1cccc(C(F)(F)F)c1 | i | i | i | i | i | i
O=c1c2ccccc2n(Cc2cccc(F)c2)c(=O)n1C1CCCC1 | i | i | 76 | i | 9.3 | i
COc1cccc(/C=C2\SC(=S)N(CC3CCCO3)C2=O)c1 (stereo unspecified) | nt | i | i | i | 8.6 | i
CCN(CC)C1CCCCC1NS(=O)(=O)c1ccc(Cl)cc1 (stereo unspecified) | i | i | i | i | i | i
N=c1n(Cc2ccccc2)c2ccccc2n1CC(O)COc1ccc(Cl)cc1Cl (stereo unspecified) | nt | nt | 94 | nt | i | nt
CCOC(=O)C1[C@H]2C(=O)N(CCCOC)C[C@]23C=C[C@H]1O3 (stereo partly specified) | i | i | i | i | i | i
O=c1c(-c2nnc(SCc3ccc(Cl)c(Cl)c3)o2)cccn1Cc1ccccc1 | i | i | i | i | 11 | i
CC#CC(=O)N1CCC(CO)(CCc2ccccc2)CC1 | nt | nt | i | nt | i | nt
CCCCCc1ccc(OCCCC[n+]2cccc(C)c2)c(CCCCC)c1 | nt | nt | i | nt | i | nt
COc1ccc(N2C(=O)CC3(CCCC3)CC2=O)cc1 | nt | i | i | i | i | i
CC1CCCC2(C1)NC(=S)c1c(sc3c1CCCC3)N2 (stereo unspecified) | i | i | i | i | i | 86
FC(F)C(F)(F)C(F)(F)C(F)(F)c1cc(-c2ccccc2)n[nH]1 | i | i | 69.7 | i | i | i
CCC(C(=O)OC)n1c(-c2ccccc2)nc2ccccc2c1=O (stereo unspecified) | nt | nt | 60 | nt | i | nt
CN(C[C@H](Cc1ccccc1)N(C[C@H](Cc1ccccc1)N(CCc1cc(C(F)(F)F)cc(C(F)(F)F)c1)N=O)N=O)N=O | i | nt | i | nt | i | nt
CCOC(=O)N1CCN(C(=O)C2CCCCC2)CC1 | -2.6 | i | i | i | i | i
CC(C)(C)SCCNC(=O)CN(c1ccc(F)cc1)S(=O)(=O)c1ccccc1 | nt | nt | i | nt | i | nt
Cn1nc(C(F)(F)F)c2cc(C(=O)Nc3ccc(Cl)cc3)sc21 | i | i | 74 | i | i | i
COc1c(Br)cc(Br)cc1/C=N/n1c(C)nnc1C | i | i | i | 36.6 | i | i
O=C(c1cccs1)N1CCc2c([nH]c3ccccc23)C1c1ccccn1 (stereo unspecified) | nt | nt | i | nt | i | nt
CC(C)CNC(=O)CN(c1cccc(Cl)c1)S(C)(=O)=O | nt | nt | i | nt | i | nt
CCC(Sc1nc2n[nH]c(C)c2c(=N)n1-c1cccc(Cl)c1)C(=O)NCCOC (stereo unspecified) | 2 | i | i | i | i | i
CC(=O)c1ccc(NC(=O)CN2CCN(c3ncccn3)CC2)cc1 | i | 78 | i | i | i | i
Cc1cc(-c2ccccc2)nc2cc(C(=O)N(Cc3ccccc3)Cc3ccccc3)nn12 | i | i | 74.9 | nt | i | i
CC1CCN(c2nc(-c3cccnc3)nc3scc(-c4ccccc4)c23)CC1 | nt | i | 60 | i | i | i
Cc1ccccc1NC(=O)c1ccc(CSc2ncccn2)cc1 | i | 45 | i | i | i | i
Cn1cc(S(=O)(=O)Nc2ccc3c(c2)OCCO3)cn1 | nt | nt | i | nt | i | nt
COc1ccccc1N1CCN(C(=O)CCCn2nc(C)c([N+](=O)[O-])c2C)CC1 | nt | nt | i | nt | i | nt
CC(=O)Nc1ccc(Nc2cc(C)nc3c(-c4ccccc4)cnn23)cc1 | nt | nt | i | i | i | i
CCCn1c(CNc2ccccc2O)nc2ccccc21 | i | i | i | i | i | 45.5
